# In PubChem BioAssay:
# The source made the active and inactive calls.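 Rule for the calls, unless noted: active = inhibition at or above 50% at 10 µM; inactive = inhibition below 50%.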
# Columns and labels:
# [1] = inhibitors of TNFa-induced NFkB p65 translocation, primary screen, imaging, HUVEC, MLSMR starter and 10KST1 sets (AID 438;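 active = inhibition above 20% together with a positive visual image hit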;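 note: compound added about 3h40 before a 20 min TNFalpha stimulation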;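 for inhibition: signal is the nuclear over cytoplasmic p65 intensity ratio per well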); details: HUVEC TNFa-induced p65 nuclear translocation; cell count: measured here: nuclei count (cytotoxicity indicator), at 2.08 µM; inhibition: at 2 µM, stronger effect = higher value, 0% TNFa-plus-vehicle, 100% no-TNFa wells
# [2] = reduction of polyQ htt aggregates in cells – imaging, exon1htt(103Q)mCFP cells, high-content imaging, primary screen (AID 483;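 active = visual image review flags a hit and inhibition of aggregation exceeds 20%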;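 note: compound exposure lasted 3 days before fixation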;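 for nuclei count: percent of the per-plate median nuclei count of sample wells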); details: exon1htt(103Q)mCFP cell line, aggregate imaging, at 2 µM; inhibition of aggregation: stronger effect = higher value; nuclei count: measured here: cell count, toxicity
# [3] = endothelial E-selectin expression blockers – imaging, HUVEC, immunofluorescence, MLSMR starter and 10KST1 sets, primary screen (AID 487;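 active = visually confirmed hit in the image check and inhibition above 20%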;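 for inhibition: signal is fraction of cell area covered by stained E-selectin grains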;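 for nuclei count: 100% = median nuclei count of all wells on the same plate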); details: HUVEC TNFalpha-induced E-selectin immunofluorescence imaging, at 2 µM; inhibition: stronger effect = higher value; nuclei count: measured here: cell number, toxicity
# [4] = target: Voltage-gated potassium channel subunit beta-2 (Rattus norvegicus) (UniProt P62483); experiment: inhibitors of rat Kvbeta2 reductase activity – biochemical, NADPH fluorescence, primary screen (AID 622;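 active = fluorescence slope higher than the sample average by over 3 SD, cut at about -0.22 in these data, passing the limit was not always enough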;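 note: slope of raw intensity against log time taken from 70 to 1610 s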); details: recombinant KvBeta, 4-cyanobenzaldehyde reduction, at 10 µM, stronger effect = higher value
# Chain of Voltage-gated potassium channel subunit beta-2 (Rattus norvegicus) (P62483 whole entry, looked up): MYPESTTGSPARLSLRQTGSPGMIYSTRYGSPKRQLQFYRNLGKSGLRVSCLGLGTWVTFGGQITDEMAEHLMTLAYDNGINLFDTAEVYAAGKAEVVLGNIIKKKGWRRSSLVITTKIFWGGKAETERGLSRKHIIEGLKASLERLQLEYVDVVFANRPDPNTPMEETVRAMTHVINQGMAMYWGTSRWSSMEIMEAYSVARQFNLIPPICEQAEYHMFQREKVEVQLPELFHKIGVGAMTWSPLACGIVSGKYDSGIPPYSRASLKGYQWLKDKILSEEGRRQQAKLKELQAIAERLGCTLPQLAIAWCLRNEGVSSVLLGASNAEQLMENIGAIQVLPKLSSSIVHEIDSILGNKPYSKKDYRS
# [5] = target: Voltage-gated potassium channel subunit beta-2 (Rattus norvegicus) (UniProt P62483); experiment: enhancers of rat Kvbeta2 NADPH turnover – biochemical, NADPH fluorescence, primary screen (AID 623;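 active = NADPH fluorescence slope more negative than the mean of all samples by about 3 SD, 99.7% confidence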;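 note: fluorescence intensity change per second fitted from 20 to 320 s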); details: Recombinant KvBeta, NADPH fluorescence decrease slope, 10 min; at 10 µM; stronger effect = lower value
# [6] = target: Muscarinic acetylcholine receptor M4 (Homo sapiens) (UniProt P08173); experiment: M4-linked GIRK flux change, two-sided – cell-based, HEK293 M4/GIRK, thallium flux, BTC-AM, M4 allosteric agonist project, primary screen (AID 625;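 active = fluorescence slope after compound addition differing from the mean of all tested samples at 99.7% confidence, mostly higher but some lower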;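 note: thallium influx through GIRK channels coupled to M4 in HEK293 cells with BTC-AM dye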); details: at 10 µM, actives lie on both sides
# Chain of Muscarinic acetylcholine receptor M4 (Homo sapiens) (P08173 whole entry, looked up): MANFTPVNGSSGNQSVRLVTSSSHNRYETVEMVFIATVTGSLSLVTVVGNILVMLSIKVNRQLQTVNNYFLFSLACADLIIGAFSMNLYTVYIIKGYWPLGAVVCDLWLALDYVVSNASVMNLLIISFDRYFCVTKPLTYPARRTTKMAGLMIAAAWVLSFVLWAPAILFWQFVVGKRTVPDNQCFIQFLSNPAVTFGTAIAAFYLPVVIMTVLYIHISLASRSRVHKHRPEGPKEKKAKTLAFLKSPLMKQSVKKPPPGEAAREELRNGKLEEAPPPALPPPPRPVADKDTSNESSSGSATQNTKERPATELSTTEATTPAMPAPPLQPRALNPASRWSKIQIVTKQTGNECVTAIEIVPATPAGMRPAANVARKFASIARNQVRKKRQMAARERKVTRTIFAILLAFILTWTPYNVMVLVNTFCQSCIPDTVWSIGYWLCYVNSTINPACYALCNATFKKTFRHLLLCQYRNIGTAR
# Outline: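 Assay system: HEK293 cells with M4 receptor and GIRK channels / Controls: carbachol and DMSO controls / Schedule: 1 h dye loading, 2 min kinetic read / Technique: kinetic fluorescence with BTC-AM dye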
# [7] = blockers of RIG-like receptor reporter activation – cell-based, Sendai virus stimulus, luciferase, 10K MLSCN set, TLR/RLR signaling modifier project, primary screen (AID 602276); details: HEK293 RL24 IRF3 luciferase reporter, at 10 µM, stronger effect = higher value;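 note: firefly luciferase from ISG56 promoter only with Renilla not read in this screen; 0% = Sendai virus plus DMSO and 100% = medium plus DMSO without virus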
# [8] = TLR3 IRF3 reporter activation blockers – cell-based, poly I:C stimulus, luciferase, 10K MLSCN set, primary screen (AID 602277;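 active = inhibition of the reporter signal at or above 50%; inactive = inhibition below 50%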); details: HEK293-TLR3 RL24 IRF3 luciferase reporter, at 10 µM, stronger effect = higher value
SMILES,cell count [1],inhibition [1],inhibition of aggregation [2],nuclei count [2] [%],inhibition [3],nuclei count [3] [%],fluorescence slope [4],NADPH fluorescence slope [5],fluorescence slope [6],inhibition [7],inhibition [8]
COCCn1cc(C(=O)NCCCN2CCC(C)CC2)c2c3ccccc3n(C)c2c1=O,493,2.1% (inactive),-2.6% (inactive),110,-38.5% (inactive),115,-0.562 (inactive),-5.2e-05 (inactive),0.00626 (inactive),0.372% (inactive),16.6% (inactive)
Cc1ccc(C(C)C)c(OCCCN2CC(C)OC(C)C2)c1 (stereo not drawn),344,-3.9% (inactive),-17.9% (inactive),106,-2.6% (inactive),100,-0.243 (inactive),-5.1e-06 (inactive),0.00607 (inactive),8.84% (inactive),26.1% (inactive)
Cc1c(C(=O)OC(C)C)[nH]c2c1C(=O)CCC2,437,-3.5% (inactive),15.4% (inactive),86.8,54.6% (inactive),99,-0.592 (inactive),-3.8e-05 (inactive),0.00589 (inactive),-15.8% (inactive),-50.8% (inactive)
Cc1ccc2c(c1)-c1cc(C)nn1C(c1ccc3c(c1)OCO3)N2 (stereo not drawn),651,4.2% (inactive),16% (inactive),99.1,-7.1% (inactive),130,-0.568 (inactive),-2.2e-05 (inactive),0.00558 (inactive),-4.39% (inactive),-18.6% (inactive)
CCSc1nnc(NC(=O)c2nn(C(C)C)c(=O)c3ccccc23)s1,221,3.9% (inactive),15.4% (inactive),71.5,31.6% (inactive),94,-0.408 (inactive),-0.000337 (inactive),0.00464 (inactive),9.39% (inactive),11.7% (inactive)
O=C(O)CCc1ccc(-c2ccccc2)n1CC(=O)O,355,2.4% (inactive),-3.7% (inactive),112,-36.5% (inactive),114,-0.564 (inactive),-7.8e-05 (inactive),0.00623 (inactive),-9.35% (inactive),-25.1% (inactive)
CC1CCCC(NC(=O)CN2CCN(Cc3ccc(Cl)cc3)C2=O)C1C (stereo not drawn),512,-6% (inactive),-24.6% (inactive),58.8,-27.1% (inactive),98,-0.553 (inactive),-3.7e-05 (inactive),0.00646 (inactive),14.7% (inactive),20.9% (inactive)
Cc1ccc(N2CC(C(=O)Nc3ccc4c(c3)OCO4)CC2=O)cc1 (stereo not drawn),556,-19.5% (inactive),18.6% (inactive),110,-43.5% (inactive),120,-0.567 (inactive),-4.3e-05 (inactive),0.00603 (inactive),14.2% (inactive),21.6% (inactive)
Cc1cc(C)c(Cn2c(=O)n(CCCC(=O)NCc3ccco3)c(=O)c3ccccc32)c(C)c1,744,-4.2% (inactive),5.8% (inactive),100,-64.2% (inactive),112,-0.578 (inactive),-2.4e-05 (inactive),0.00693 (inactive),14.8% (inactive),17.8% (inactive)
Cn1c(=O)cc(SCC(=O)N2CCOCC2)c2ccc(Cl)cc21,442,-3.9% (inactive),-3.2% (inactive),89.4,52.1% (inactive),92.6,-0.557 (inactive),-5.8e-05 (inactive),0.00569 (inactive),15% (inactive),23.4% (inactive)
COc1cccc(CC(NC(C)=O)C(=O)NC2CCN(c3c4c(nc5ncnn35)CCC4)CC2)c1 (stereo not drawn),767,-6.8% (inactive),-4.2% (inactive),114,-37.8% (inactive),140,-0.464 (inactive),-5.8e-05 (inactive),0.00506 (inactive),17.1% (inactive),22.9% (inactive)
CCOC(=O)CNC(=O)Cn1cnc2c(nnn2-c2cccc(Cl)c2)c1=O,629,-10% (inactive),-8.9% (inactive),140,-41.7% (inactive),110,-0.477 (inactive),4.8e-05 (inactive),0.00553 (inactive),-3.21% (inactive),5.01% (inactive)
CCNc1nc(OC)nc(Oc2ccc(=O)n(-c3ccccc3)n2)n1,769,6.8% (inactive),8.6% (inactive),106,-86.7% (inactive),124,-0.261 (inactive),-3e-05 (inactive),0.00602 (inactive),16.1% (inactive),22% (inactive)
O=C(Cc1ccc(S(=O)(=O)N2CCCC2)s1)Nc1nc2c(s1)CCCC2,577,22.2% (inactive),25.3% (inactive),94.3,18.1% (inactive),71.4,-0.574 (inactive),-5.6e-05 (inactive),0.00565 (inactive),-11% (inactive),-53.9% (inactive)
CCCCN(C)Cc1c(C)[nH]c2c(Cl)cccc2c1=O,326,-0.2% (inactive),0.9% (inactive),92.1,-38.6% (inactive),92.3,-0.434 (inactive),3.3e-05 (inactive),0.00844 (inactive),7.84% (inactive),23.5% (inactive)
Cc1cc2ncn(N)c2cc1C,711,-25.9% (inactive),-20.7% (inactive),108,-53.3% (inactive),118,-0.224 (inactive),-1e-05 (inactive),0.00519 (inactive),17.6% (inactive),15.1% (inactive)
CC1CN(S(=O)(=O)c2cccc(C(=O)OCc3cc(=O)oc4cc(O)ccc34)c2)CC(C)O1 (stereo not drawn),380,-2.9% (inactive),3% (inactive),100,-28.2% (inactive),83,-0.288 (inactive),-7.6e-05 (inactive),0.00505 (inactive),23.9% (inactive),23.3% (inactive)
O=C(O)C1CSC2c3ccccc3C(=O)N12 (stereo not drawn),729,-4.7% (inactive),-3.2% (inactive),96.3,-66.8% (inactive),107,-0.577 (inactive),-6.7e-06 (inactive),0.00676 (inactive),11.2% (inactive),19% (inactive)
CCC(=O)N(Cc1cc2c(C)ccc(C)c2[nH]c1=O)C1CCCCC1,689,-5.6% (inactive),1.1% (inactive),93.2,-36.3% (inactive),100,-0.474 (inactive),-3.7e-05 (inactive),0.00636 (inactive),13.6% (inactive),25.2% (inactive)
CNC(=O)CC(C(=O)O)c1ccc(OCC(C)C)cc1 (stereo not drawn),611,-1.5% (inactive),-15.2% (inactive),114,13.6% (inactive),103,-0.562 (inactive),-8.4e-05 (inactive),0.00333 (inactive),9.55% (inactive),16.9% (inactive)
Cc1onc(-c2c(Cl)cccc2Cl)c1C(=O)NCCN1CCOCC1,548,5.1% (inactive),-1.4% (inactive),98.9,-48.2% (inactive),108,-0.471 (inactive),3e-06 (inactive),0.00527 (inactive),21.3% (inactive),16.3% (inactive)
COc1ccccc1C(=O)NCCc1nc2ccccc2n1C,564,-11.3% (inactive),-5.2% (inactive),113,15.5% (inactive),101,-0.294 (inactive),-2.3e-05 (inactive),0.00691 (inactive),-9.79% (inactive),-4.78% (inactive)
COc1ccc(CCNC(=O)c2nc3ncccn3n2)cc1OC,643,-2.3% (inactive),13.7% (inactive),82.2,-12.1% (inactive),100,-0.447 (inactive),-4.3e-05 (inactive),0.00528 (inactive),18.2% (inactive),18.1% (inactive)
CCOC(=O)N1CCC(NC(=O)c2ccc3nc(N4CCOCC4)sc3c2)CC1,585,2.2% (inactive),0% (inactive),112,36% (inactive),90.8,-0.591 (inactive),1.8e-05 (inactive),0.00698 (inactive),12.9% (inactive),12.3% (inactive)
O=C(Nc1ccc(N2CCOCC2)cc1)c1cccc(S(=O)(=O)N2CCCC2)c1,401,-0.5% (inactive),6.3% (inactive),106,-31.6% (inactive),110,-0.309 (inactive),-3.6e-05 (inactive),0.00454 (inactive),12.2% (inactive),9.44% (inactive)
COc1ccc(-c2noc(-c3cc(Cl)ccc3Cl)n2)cc1OC,686,-10.5% (inactive),-10.9% (inactive),104,14.6% (inactive),86.8,-0.526 (inactive),-2.2e-05 (inactive),0.00828 (inactive),0.153% (inactive),-15.5% (inactive)
CCc1nccn1S(=O)(=O)c1ccc2ccc(C)cc2c1,319,-8.5% (inactive),-4.1% (inactive),104,-60.6% (inactive),112,-0.512 (inactive),1.6e-05 (inactive),0.00461 (inactive),-9.41% (inactive),-15.4% (inactive)
COc1ccc(/C(O)=C2/C(=O)C(=O)N(Cc3cccnc3)C2c2ccncc2)cc1F (stereo not drawn),574,-7.6% (inactive),-2.8% (inactive),106,-3.5% (inactive),117,-0.574 (inactive),-8.3e-05 (inactive),0.00672 (inactive),8.93% (inactive),16.5% (inactive)
